Screens deposited in PubChem by Sanford-Burnham Center for Chemical Genomics.
An excerpt weighted towards active compounds, which were near 0.79% of everything screened.
mIAP act = activators of mouse IAP, primary screen, biochemical, luminescence, uHTS. intestinal alkaline phosphatase [Mus musculus]. muIAP, CDP-Star luminescence, 30 min; hits give high values; 1 = vehicle-only enzyme signal, 0 = enzyme-free wells. activation factor at 10 µM. 0.24% of 330,000 active;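 active means activation factor of at least 2 at 20 µM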
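System: mouse IAP enzyme. Reagent: CDP-Star chemiluminescent phosphatase substrate. Benchmarks: DMSO wells, no-enzyme wells. Times: 30 min enzyme-substrate-compound incubation at room temperature. Detection: luminescence from enzymatic CDP-Star hydrolysis. Doses: test compounds delivered from DMSO solution.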
bIAP activator = bovine intestinal alkaline phosphatase activators, primary screen, biochemical, bovine IAP, CDP-star luminescence | 0.17% of 200,000 active | purified bovine IAP, 30 min; hits give high values; fold of DMSO-control signal, blank-subtracted | activation factor at 20 µM;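 active means activation factor of 2 or more at 20 µM, a signal rise over negative controls twice the positive control's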
hIAP activ = human IAP activators, primary screen, biochemical, luminescence, uHTS; AID 2524, 2010; purified human IAP, CDP-Star luminescence, 30 min; hits give high values; 1 = vehicle-only enzyme, 0 = enzyme-free background; 0.16% of 330,000 active; activation factor at 10 µM;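 active means activation factor of the enzyme at least 2-fold when tested at 20 µM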
Target sequence (P09923 whole entry, looked up): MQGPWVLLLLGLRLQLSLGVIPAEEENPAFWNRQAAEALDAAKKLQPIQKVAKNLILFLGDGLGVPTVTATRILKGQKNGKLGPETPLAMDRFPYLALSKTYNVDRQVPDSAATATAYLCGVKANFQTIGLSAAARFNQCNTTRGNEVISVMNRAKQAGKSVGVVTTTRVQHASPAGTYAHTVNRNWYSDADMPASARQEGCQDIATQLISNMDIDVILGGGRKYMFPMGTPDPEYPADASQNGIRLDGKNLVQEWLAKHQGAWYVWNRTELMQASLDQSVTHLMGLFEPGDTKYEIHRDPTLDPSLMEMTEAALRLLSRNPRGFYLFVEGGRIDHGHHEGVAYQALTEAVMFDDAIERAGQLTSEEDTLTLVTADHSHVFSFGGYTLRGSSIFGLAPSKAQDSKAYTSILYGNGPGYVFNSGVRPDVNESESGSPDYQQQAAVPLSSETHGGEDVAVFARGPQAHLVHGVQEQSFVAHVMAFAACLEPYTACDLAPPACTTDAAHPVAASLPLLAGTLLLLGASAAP
hIAP block = human IAP inhibitors, primary screen, biochemical, luminescence, uHTS; Intestinal-type alkaline phosphatase (Homo sapiens), P09923; purified IAP, CDP-Star luminescence, 30 min; inhibition, % at 10 µM; 0.12% of 330,000 active; AID 2544, 2010;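 active means inhibition reaching a set limit with compound at 10 µM in the primary screen, cut at about 35% in these data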
mIAP block = inhibitors of mouse IAP, primary screen, biochemical, luminescence, uHTS | purified mouse IAP, CDP-Star luminescence, 30 min | inhibition, % at 10 µM | 0.2% of 330,000 active | AID 2806, 2010;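 active means inhibition of at least 40% at 10 µM in the primary screen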
bIAP inhibitor = bovine intestinal alkaline phosphatase inhibitors, primary screen, selectivity assay for TNAP inhibitor project, biochemical, bovine IAP, CDP-star luminescence; 190,000 tested, under 10 active; inhibition, % at 20 µM; AID 1019, 2008; purified bovine IAP, 30 min;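 active means over 50% inhibition of intestinal alkaline phosphatase at 20 µM in the single-dose screen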
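Incubation: 30 min reaction at room temperature / Material: purified bovine intestinal alkaline phosphatase (IAP) enzyme / Input: enzyme at 1/65,000,000 dilution / Dosing: 20 µM single dose / Signal: CDP-star luminescence signal / Reagent: CDP-star chemiluminescent phosphatase substrate, 30 µM final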
A number is an active result; n = inactive; x = no result given.

SMILES	mIAP act	bIAP activator	hIAP activ	hIAP block	mIAP block	bIAP inhibitor
Cc1ccc(S(=O)(=O)/N=C2/NC(=O)/C(=C/c3ccc(Br)o3)S2)cc1	n	n	n	n	n	n
O=C(Nc1ccnn1C1CCN(C(=O)c2cccc(Cl)c2)CC1)C1CC1	n	x	n	n	n	x
O=S(=O)(c1ccc(NC(=S)Nc2ccccc2)cc1)N1CCOCC1	n	n	n	n	n	n
N#Cc1cccc(NC(=O)CSc2sc3c(O)cc(=O)[nH]c3c2C#N)c1	n	x	n	n	n	x
O=C(NCCc1ccc(Cl)cc1)Nc1ccc(F)cc1	n	n	n	n	n	n
Cc1ccc(N=C2NC(=O)/C(=C\c3ccco3)S2)cc1	n	n	n	n	45.4	n
CCC(CC)NC(=O)c1ccc2nc[nH]c2c1	n	n	n	n	n	n
CC1O[C@@H](OC2C(O)C(O)C(CO)O[C@H]2OC2C[C@]3(C)C(CC(O)C4[C@@H]([C@]5(C)CC[C@@H](C(C)(C)O)O5)CC[C@]43C)[C@@]3(C)CCC(O)C(C)(C)C23)C(O)C(O)C1O (stereo partly specified)	n	x	n	n	n	x
COc1ccc(/C(C)=N/Nc2ccc(C(=O)O)cc2)cc1OC	n	n	2.07	n	n	n
COC(=O)c1ccc(NC(=O)Nc2ccc(F)c(Cl)c2)cc1	2.29	n	n	n	n	n
CC(C#N)(Cc1ccccc1)Nc1ccccc1 (stereo unspecified)	n	x	n	n	n	x
Cc1c(C(=O)Nc2ccccc2[N+](=O)[O-])csc1-c1ccccc1	n	3.7	n	n	n	n
CCOc1ccc(N(CC(=O)Nc2ccc(C)c(C)c2)S(=O)(=O)c2c(C)noc2C)cc1	2.08	n	n	n	n	n
COc1ccc(OCc2nnc(SCC(=O)c3c(N)n(C)c(=O)n(C)c3=O)n2-c2ccccc2F)cc1	n	n	n	n	n	n
CCc1cc(Cn2nc(-c3ccccc3)cc2C(=O)NCc2ccc(C)cc2)on1	3.3	x	n	n	n	x
CCOc1ccc2nc(NCCCNC(=O)c3cc(OC)c(OC)c(OC)c3)c(C#N)cc2c1	2	x	n	n	n	x
S=C(Nc1cccc(Cl)c1)NC1CC2CCCC(C1)N2C1CCCC1 (stereo unspecified)	2.2	n	n	n	n	n
COc1ccc(C2=NOC(Cn3nc(-c4ccccc4)cc3C(=O)NCc3cccc(C(F)(F)F)c3)C2)cc1 (stereo unspecified)	3.24	x	n	n	n	x
CC(C)n1c(C(O)c2ccc3c(c2)OCO3)nc2ccccc21 (stereo unspecified)	n	2.6	n	n	n	n
CCc1ncc(CN2CCCC(C(=O)Nc3ccc(-c4cscn4)cc3)C2)cn1 (stereo unspecified)	n	x	n	n	n	x
CC(C)NS(=O)(=O)c1ccc(OCC(=O)Nc2ccc(F)cc2F)cc1	n	n	n	n	n	n
C[C@@H]1O[C@@H](Oc2c(-c3cc(O)c(O)c(O)c3)oc3cc(O)cc(O)c3c2=O)[C@H](O)[C@H](O)[C@H]1O	n	n	n	n	n	n
CC(=O)c1ccc(-c2cc([C@H]3[C@H]4C=CC[C@@H](C)[C@@H]4C(=O)N3Cc3ccccc3)ccc2F)cc1	n	x	n	n	n	x
Cc1cc(NC(=O)Nc2cccc(Cl)c2)n(-c2ccccn2)n1	n	x	n	n	n	x
COc1cccc(OCC(=O)NNC(=O)c2cccs2)c1	n	n	n	n	40.6	n
SMILES	mIAP act	bIAP activator	hIAP activ	hIAP block	mIAP block	bIAP inhibitor
CCc1cccc(CN2CCC(CNC(=O)Nc3ccc(Cl)cc3)CC2)c1	3.6	n	n	n	n	n
C=CCn1cc(CN2CCC(C(=O)Nc3ccc(Oc4cccnc4)cc3)CC2)c(C)n1	n	x	n	n	n	x
Cc1c(/C=N/NC(=O)CNc2ccccc2)c2ccccn2c1C(=O)c1ccc(Cl)cc1	n	10	n	n	n	n
COc1cc(CNCc2ccccn2)ccc1OCc1c(Cl)cccc1Cl	n	2.5	n	n	n	n
S=C(Nc1ccc(Cl)cc1)NC1CC2CCCC(C1)N2C1CCCC1 (stereo unspecified)	n	n	n	n	n	n
CC(NC(=S)Nc1cccc(C(F)(F)F)c1)C(C)(C)C (stereo unspecified)	3.7	n	n	n	n	n
Cc1ccc(NC(=O)COc2ccccc2CNC(C)(C)CC(C)(C)C)cc1	n	30	n	n	n	n
CCC(C)c1ccc(C(C)NC(=S)NCc2ccc(F)cc2)cc1 (stereo unspecified)	2.57	x	n	n	n	x
CNC(=S)NC1CC2CCC(C1)N2Cc1ccccc1 (stereo unspecified)	n	n	n	n	n	n
O=C(CSc1ccccn1)Nc1cccc2ccccc12	n	n	n	n	68	n
CCC(NC(=S)NCc1ccc(F)cc1)c1ccc(C(C)C)cc1 (stereo unspecified)	4.15	x	n	n	n	x
CC(OC(=O)Cn1cnc2c1c(=O)n(C)c(=O)n2C)C(=O)NC(C)c1ccc(Cl)cc1Cl (stereo unspecified)	n	x	n	n	n	x
Cc1ccc2c(c1)N(C(=O)CCC(=O)NCc1cccc(F)c1)CCO2	n	x	n	n	n	x
COc1ccc(CNC(=S)Nc2ccc(F)c(Cl)c2)cc1OC	2.6	n	n	n	n	n
Cn1c(SCC(=O)Nc2ccc(Br)cc2)nc(O)cc1=O	n	x	n	n	n	x
CC(C)(C)c1ccc(NC(=O)C2=CN3CCS(=O)(=O)N=C3C=C2)cc1	n	x	n	n	n	x
O=S(=O)(Nc1ccc2c(c1)OCCO2)c1cccs1	n	n	n	n	n	n
Nc1c(N)c2ccccc2oc1=O	n	n	n	n	n	n
Fc1cccc(NC(=S)NCc2ccc(Cl)cc2)c1	2.5	n	n	n	n	n
O=C(NC(=S)NNC(=O)c1cc2ccccc2cc1O)c1ccco1	n	n	2.2	n	n	n
Cc1cccc(N2CCN(C(=O)c3cccc(N4CCCC4=O)c3)C(C)C2)c1 (stereo unspecified)	n	x	n	n	n	x
Cc1nn(C2CCS(=O)(=O)C2)c(C)c1CN(C)C(=O)c1cccc(Cl)c1 (stereo unspecified)	n	x	n	n	n	x
S=C(NCc1ccccc1)Nc1cccc(Cl)c1	2.3	n	n	n	n	n
Fc1ccccc1N1CC(c2ccccc2)C(c2cccs2)=N1 (stereo unspecified)	2.2	n	n	n	n	n
Cc1ccc(-n2cnc3cc(NCc4cccs4)ccc32)cc1	n	22	n	n	n	n
SMILES	mIAP act	bIAP activator	hIAP activ	hIAP block	mIAP block	bIAP inhibitor
CCc1ccc(-c2nc(CN3CCC(C(=O)NCCc4ccc(OC)c(OC)c4)CC3)c(C)o2)cc1	n	2.1	n	n	n	n
FC(F)Sc1ccc(NC(=S)NCc2ccccc2)cc1	2.1	n	n	n	n	n
CC1CC(C)CN(CCCNC(=O)c2nn(C)c3c2CS(=O)(=O)c2ccccc2-3)C1 (stereo unspecified)	n	x	n	n	n	x
O=C(CCCc1ccccc1)Nc1nccs1	n	x	n	n	n	x
CCN(CC)C(=O)c1ccc(/C=C/c2c[nH]c3ccccc23)[n+](C)c1	n	n	n	n	n	n
CC(C)CCCCCCNC(=S)Nc1ccc(S(=O)(=O)N2CCOCC2)cc1	2.2	n	n	n	n	n
